Reference: ChEMBL document CHEMBL1152435, “Efficacious 11beta-hydroxysteroid dehydrogenase type I inhibitors in the diet-induced obesity mouse model” (J Med Chem, 2009)
Values belong to the compound of their own block, whether it stands above or below them. The source made the active and inactive calls. The rule behind the calls is not given here.

Experiments:
[1] = Drug level in DIO-C57/B6 mouse liver in stress free condition at 30 mg/kg in food containing 0.5 mg/gram of high fat diet for 31 days measured on day 4 at 10 am; format: ADME, organism-based; design: dose 30 mg/kg; details: po, read-out: Drug uptake
Mus musculus [2] = assay: Inhibition of 11betaHSD1 in DIO-C57B6 mouse liver at 30 mg/kg in food containing 0.5 mg/gram of high fat diet after 96 hrs; format: functional
Mus musculus [3] = assay: Inhibition of 11betaHSD1 in C57Bl6 mouse epididymal fat tissue assessed as conversion of [3H]cortisone to [3H]cortisol at 10 mg/kg, po after 5 hrs; format: functional; details: C57Bl6, Adipose tissue
Outline: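 Mice were killed 5 h after a single oral dose. Whole liver and epididymal fat were excised, and each intact tissue was incubated in medium containing [3H]-cortisone to measure ex vivo 11β-HSD1 activity.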

[4] = Drug level in DIO-C57/B6 mouse serum in stress free condition at 30 mg/kg in food containing 0.5 mg/gram of high fat diet for 31 days measured on day 4 at 10 am; format: ADME, organism-based; design: dose 30 mg/kg; details: po, read-out: Drug uptake
[5] = Drug level in DIO-C57/B6 mouse liver in stress free condition at 30 mg/kg in food containing 0.5 mg/gram of high fat diet for 31 days measured on day 4 at 10 pm; format: ADME, organism-based; design: dose 30 mg/kg; details: po, read-out: Drug uptake
Mus musculus [6] = assay: Reduction in insulin level in DIO-C57/B6 mouse serum in stress free condition administered compound at 0.5 mg/gram of high fat diet by 28 day food mix study; format: functional, organism-based
[7] = Volume of distribution at steady state in C57/B6 mouse at 2 mg/kg, iv; format: ADME, organism-based; design: dose 2 mg/kg, route intravenous; details: in vivo, read-out: Vdss
in vitro [8] = details: mouse, liver microsomes
[9] = Drug level in DIO-C57/B6 mouse fat in stress free condition at 30 mg/kg in food containing 0.5 mg/gram of high fat diet for 31 days measured on day 4 at 10 pm; format: ADME, organism-based; design: dose 30 mg/kg; details: fat (adipose tissue), po, read-out: Drug uptake
[10] = Half life in C57/B6 mouse at 2 mg/kg, iv; format: ADME, organism-based; design: dose 2 mg/kg, route intravenous; details: in vivo
[11] = Drug level in DIO-C57/B6 mouse serum in stress free condition at 30 mg/kg in food containing 0.5 mg/gram of high fat diet for 31 days measured on day 4 at 10 pm; format: ADME, organism-based; design: dose 30 mg/kg; details: po, read-out: Drug uptake
[12] = Oral bioavailability in C57/B6 mouse at 10 mg/kg; format: ADME, organism-based; details: in vivo
[13] = Clearance in C57/B6 mouse at 2 mg/kg, iv; format: ADME, organism-based; design: dose 2 mg/kg, route intravenous; details: in vivo
[14] = Drug level in DIO-C57/B6 mouse fat in stress free condition at 30 mg/kg in food containing 0.5 mg/gram of high fat diet for 31 days measured on day 4 at 10 am; format: ADME, organism-based; design: dose 30 mg/kg; details: fat (adipose tissue), po, read-out: Drug uptake
in vitro [15] = details: human, liver microsomes
[16] = Tmax in C57/B6 mouse at 10 mg/kg, po; format: ADME, organism-based; design: dose 10 mg/kg, route oral; details: in vivo
[17] = AUC in C57/B6 mouse at 10 mg/kg, po; format: ADME, organism-based; design: dose 10 mg/kg, route oral; details: plasma
[18] = Cmax in C57/B6 mouse at 10 mg/kg, po; format: ADME, organism-based; design: dose 10 mg/kg, route oral; details: in vivo
[19] = Half life in C57/B6 mouse at 10 mg/kg, po; format: ADME, organism-based; design: dose 10 mg/kg, route oral; details: in vivo
[20] = AUC in C57/B6 mouse at 2 mg/kg, iv; format: ADME, organism-based; design: dose 2 mg/kg, route intravenous; details: plasma
Mus musculus [21] = assay: Reduction in glucose level in DIO-C57/B6 mouse serum in stress free condition administered compound at 0.5 mg/gram of high fat diet by 28 day food mix study; format: functional, organism-based
Cynomolgus monkey [22] = assay: Reduction of plasma insulin level in normal cynomolgus monkey at 3 mg/kg after 8 hrs; format: functional, Macaca fascicularis; design: scale not given: the % may be the effect or the level left
Cynomolgus monkey [23] = assay: Reduction of plasma insulin level in normal cynomolgus monkey at 1 mg/kg after 8 hrs; format: functional, Macaca fascicularis; design: scale not given: the % may be the effect or the level left
[24] = Metabolic stability in mouse liver microsomes; format: ADME, Microsome; details: read-out: Stability
[25] = Metabolic stability in human liver microsomes; format: ADME, Microsome; details: read-out: Stability

concentration at 744 h [1]: 8130 ng/g
concentration at 744 h [4]: 1140 ng/mL
concentration at 744 h [5]: 9540 ng/g
Vd [7]: 2.6 L/kg
half-life (in vitro [8]): > 0.5 h
concentration at 744 h [9]: 3360 ng/g
half-life [10]: 7.3 h
concentration at 744 h [11]: 1090 ng/mL
bioavailability [12]: 50%
clearance [13]: 5 mL/min/kg
concentration at 744 h [14]: 3620 ng/g
half-life (in vitro [15]): > 0.5 h
Tmax [16]: 4 h
AUC [17]: 17000 ng·h/mL
Cmax [18]: 1440 ng/mL
half-life [19]: 7.2 h
AUC [20]: 6740 ng·h/mL
SMILES: C[C@@H]1CN(c2ccc(F)cc2C(F)(F)F)CCN1S(=O)(=O)c1ccc(C(N)=O)cc1Cl
inhibition in vivo at 30 mg/kg (Mus musculus [2]): 95%
inhibition in vivo at 10 mg/kg (Mus musculus [3]): 80%
Activity (Mus musculus [6]): Active
Activity (Mus musculus [21]): Active

SMILES: N#Cc1ccc(-c2ccc(S(=O)(=O)Nc3cccc(N)n3)cc2)cc1
Activity (Cynomolgus monkey [22]): 60%
Activity (Cynomolgus monkey [23]): 54%

half-life [24]: 0.2 h
half-life [25]: 0.283 h
SMILES: C[C@@H]1CN(c2ccc(F)cc2C(F)(F)F)CCN1S(=O)(=O)c1cccc(-n2cncn2)c1
